# Bioassay records deposited in PubChem by several laboratories.
# bCat KO growth = primary screen for growth suppressors in beta-catenin knockout HCT116 cells (colon tumor, human) | HCT116 beta-catenin knockout viability, CellTiter-Glo, 60 h; active compounds read low | viability, % at 10 µM | 140,000 tested, 1.5% active;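 active = viability at or under a set limit, the compound median less 4 SD, cut at about 6% in these data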
# TNAP inh hi DEA = human TNAP enzyme inhibitors, primary screen, biochemical, luminescent, high phosphate acceptor level, uHTS; Alkaline phosphatase, tissue-nonspecific isozyme (Homo sapiens), P05186; purified TNAP, CDP-star luminescence, 1 M DEA; inhibition, % at 20 µM; 200,000 tested, 0.03% active;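 active = over 50% inhibition of tissue-nonspecific alkaline phosphatase at 20 µM in the single-dose screen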
# Target sequence (P05186 whole entry, looked up): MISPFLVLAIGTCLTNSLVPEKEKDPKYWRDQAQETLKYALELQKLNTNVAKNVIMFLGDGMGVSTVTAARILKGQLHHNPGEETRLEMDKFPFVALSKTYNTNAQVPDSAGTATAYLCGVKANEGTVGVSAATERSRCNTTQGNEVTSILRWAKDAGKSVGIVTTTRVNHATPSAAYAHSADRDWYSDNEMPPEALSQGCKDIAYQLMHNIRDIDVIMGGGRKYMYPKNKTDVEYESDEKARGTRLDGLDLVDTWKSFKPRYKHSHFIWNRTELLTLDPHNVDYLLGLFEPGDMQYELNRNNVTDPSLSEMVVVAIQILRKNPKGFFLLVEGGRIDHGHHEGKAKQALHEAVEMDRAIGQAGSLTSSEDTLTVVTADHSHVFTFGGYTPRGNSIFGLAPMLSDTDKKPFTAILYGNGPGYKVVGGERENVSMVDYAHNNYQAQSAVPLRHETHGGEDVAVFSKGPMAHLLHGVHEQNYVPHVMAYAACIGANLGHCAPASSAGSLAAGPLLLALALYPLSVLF
# TNAP inh no acc = human TNAP enzyme inhibitors, primary screen, biochemical, luminescent, no phosphate acceptor, uHTS | inhibition, % at 20 µM | 200,000 tested, 0.26% active | purified TNAP, CDP-star luminescence, 30 min | Alkaline phosphatase, tissue-nonspecific isozyme (Homo sapiens), P05186 | AID 1012, 2008;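 active = tissue-nonspecific alkaline phosphatase inhibition above about 50% at 20 µM in the single-dose screen, limit read from the data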
# Lmaj promast = Leishmania major promastigote growth inhibition, primary screen; 200,000 tested, 9% active; AID 1063, 2008; inhibition, % at 10 µM; Leishmania major promastigotes, resazurin fluorescence viability; in the data active = inhibition above about 50%;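 note: promastigotes grown with compound for 44 hours at 28 °C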
# HCT116 PTEN-null = growth suppression of PTEN-null HCT116, primary screen, cell-based, CellTiter-Glo; HCT116 PTEN-null viability, 60 h; active compounds read low; viability, % at 10 µM; 140,000 tested, 1.2% active; AID 827, 2007;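 active = viability at or below a set limit, 4 SD under the median of all tested compounds, cut at about 3.7% in these data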;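 note: PTEN knockout HCT116 line with beta catenin targeted HCT116 as companion control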
# TNAP act hiacc = TNAP activators at high phosphate acceptor level, primary screen, biochemical, luminescence, uHTS | purified TNAP, CDP-star luminescence, 1 M DEA, 30 min; active compounds read high; 0 = EDTA background, 1 = DMSO-only activity | AID 1136, 2008 | 200,000 tested, under 10 active | Alkaline phosphatase, tissue-nonspecific isozyme (Homo sapiens), P05186 | activation factor at 20 µM;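 active = activation factor at least 2 at 20 µM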
#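 system = human TNAP | amount = enzyme diluted 1/800 final | reagent = 100 µM CDP-star substrate | signal = luminescent substrate turnover signal | dosing = one dose, 20 µM | benchmarks = EDTA negative control, DMSO positive control | measure = activation factor | timing = 30 min reaction, room temperature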
# Lmaj promast 1uM = Leishmania major promastigote growth inhibition, confirmation, 1 µM repeat of primary hits. L. major promastigote growth, resazurin fluorescence, 48 h. 1,100 tested, 13% active. inhibition, % at 1 µM. shares compounds with Lmaj promast;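 active = inhibition above about 50% in both repeat tests, limit read from the data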
# Numbers stand for hits; i = inactive; nt = no result given. Rows were chosen to be rich in hits. Some 9.6% of all compounds tested hit in one or more screens of this group.
SMILES,bCat KO growth,TNAP inh hi DEA,TNAP inh no acc,Lmaj promast,HCT116 PTEN-null,TNAP act hiacc,others
CCN(c1ccc(C(O)(C(=O)OC)C(F)(F)F)cc1)S(=O)(=O)c1ccccc1 (stereo not drawn),i,i,i,98.8,i,i,
COc1cccc(C2(O)CCN(Cc3ccncc3)CC2)c1,nt,i,i,91.8,nt,i,
c1ccc(CN2CCN(Cc3ccc4c(c3)OCCO4)CC2)cc1,i,i,i,79.7,i,i,
CCC(=O)O[C@@H]1[C@@H](OC(C)=O)[C@@]2(O)C(C[C@H](O)C2(C)C)[C@](C)(O)[C@H]2CC[C@@H]3[C@@H](O)[C@]12C[C@@]3(C)O (stereo partly drawn),i,i,i,i,i,i,
COc1ccccc1CCNC1C2CC3CC(C2)CC1C3 (stereo not drawn),i,i,i,i,i,i,
CN1CCc2nc(SCc3ccccc3Br)c(C#N)cc2C1,nt,i,i,64.8,nt,i,
O=C1/C(=C/c2ccc3c(c2)OCO3)N2CCC1CC2,i,i,i,i,i,i,
COc1ccc(Cn2c(O)c(/C=N/NC(=O)c3ccccc3O)c(=O)[nH]c2=O)cc1,i,i,i,i,i,i,
Cc1ccc(N(C)C(=O)Oc2ccc(C(=O)c3ccc(Cl)cc3)cc2)cc1,i,i,i,i,i,i,
COCCCN1CCN(c2nnc3n2-c2sc(Br)cc2C(c2ccccc2Cl)=NC3)CC1,i,i,i,97.2,i,i,Lmaj promast 1uM=79.4
CN(C)c1ccc(/C=C/c2cc[n+](C)c3ccccc23)cc1,nt,i,i,100.4,nt,i,
CCOC(=O)C(O)(c1ccc(N(CC)S(=O)(=O)c2ccccc2)cc1)C(F)(F)F (stereo not drawn),i,i,i,99.6,i,i,
CC(C)C/C(=N/O)c1cn(C)c2ccccc12,nt,i,i,i,nt,i,
CC(C)[C@H]1C(=O)O[C@H](C(C)C)C(=O)N(C)[C@@H](C(C)C)C(=O)O[C@H](C(C)C)C(=O)N(C)[C@@H](C(C)C)C(=O)O[C@H](C(C)C)C(=O)N1C,nt,i,i,100.4,nt,i,Lmaj promast 1uM=i
CCOCCN1CCN(c2nnc3n2-c2ccc(Cl)cc2C(c2ccccc2Cl)=NC3)CC1,i,i,i,99.1,i,i,Lmaj promast 1uM=51.3
COc1cccc(N2CCN(Cc3ccc(Cl)cc3)CC2)c1,i,i,i,i,i,i,
CCCC(=O)NC(Oc1ccccc1Cl)C(Cl)(Cl)Cl (stereo not drawn),i,i,i,i,i,i,
COCCn1c(-c2ccccc2)cc(C(=O)O)c1C,nt,nt,nt,i,nt,nt,
NC(N)=N/N=C/c1cn(-c2ccccc2)nc1-c1cccs1,nt,i,i,100.5,nt,i,
COC(=O)C(O)(c1cn(C)c2ccccc12)C(F)(F)F (stereo not drawn),i,i,i,i,i,i,
Cn1cccc1CNCCc1ccccc1,i,i,i,i,i,i,
CC1CN=C(NCCc2ccccc2)S1 (stereo not drawn),nt,i,i,i,nt,i,
Cc1ccc(NC(=O)CN2C(=O)CN=C(c3ccccc3)c3cc(Cl)ccc32)cc1,i,i,i,61.1,i,i,Lmaj promast 1uM=i
N#Cc1cc2c(nc1SCC(=O)Nc1cc(Cl)ccc1Cl)C1CCN2CC1,1.1,i,i,i,0.7,i,
CCSc1cc(C2C(C#N)=C(N)Oc3n[nH]c(C)c32)c(C)o1 (stereo not drawn),i,i,i,94.0,i,i,
SMILES,bCat KO growth,TNAP inh hi DEA,TNAP inh no acc,Lmaj promast,HCT116 PTEN-null,TNAP act hiacc,others
CCC(=NCCCn1ccnc1)c1c(O)n(Cc2ccccc2)c(=O)[nH]c1=O,i,i,i,i,i,i,
CCC(=NCCc1c[nH]c2ccccc12)c1c(O)n(C)c(=O)n(C)c1=O,i,i,i,i,i,i,
O=c1c2ccccc2nc(-c2cccs2)n1-c1ccccc1,i,i,i,i,i,i,
N=c1c[n+](C2CCCCC2)[n-]o1,nt,i,i,i,nt,i,
Cn1cccc1/C=C1\C(=O)NC(=O)N(CCC2=CCCCC2)C1=O,i,i,i,i,i,i,
COCCNCCOc1ccc(C(C)(C)c2ccccc2)cc1,i,i,i,97.8,i,i,
Cc1ccccc1C1=NCC(=O)N(CC(=O)NCc2ccco2)c2sc3c(c21)CCCC3,i,i,i,92.8,i,i,
Nc1c(C(=O)NCc2ccco2)c2nc3ccccc3nc2n1Cc1ccc(F)cc1,i,i,i,58.6,i,i,
CN1CN(c2cccc([N+](=O)[O-])c2)CN=C1N[N+](=O)[O-],nt,i,i,i,nt,i,
Cn1cccc1CNCCc1ccccc1F,i,i,i,97.7,i,i,Lmaj promast 1uM=i
O=C1NC(=O)N(CCC2=CCCCC2)C(=O)/C1=C\c1cccs1,i,i,i,55.0,i,i,
COc1ccccc1CCNC1CCC(C)CC1 (stereo not drawn),i,i,i,76.7,i,i,
Fc1ccccc1CCNCc1cccc(Cl)c1Cl,i,i,i,i,i,i,
Cc1nnc2n1-c1ccc(Br)cc1C(c1ccccc1Cl)=NC2,i,i,i,i,i,i,
Cc1cc(C)c2c(c1)-c1cc(C)nn1C(c1cccnc1)N2 (stereo not drawn),nt,i,i,i,nt,i,
COc1ccc(Cn2c(O)c(/C=N/NC(=O)c3ccccc3)c(=O)[nH]c2=O)cc1,i,i,71.1,i,i,i,
Cc1c(C(c2ccc(Cl)cc2Cl)c2c(O)c3ccccc3oc2=O)c(=O)n(-c2ccccc2)n1C (stereo not drawn),nt,i,i,i,nt,i,
CN(C)c1ccc(NC(=O)CN2C(=O)CN=C(c3ccccc3)c3cc(Cl)ccc32)cc1,i,i,i,i,i,i,
COc1ccccc1Cn1c(SCC(=O)C(C)(C)C)nc2cc(C(=O)N3CCC4(CC3)OCCO4)ccc2c1=O,nt,i,i,56.5,nt,i,
O=C1/C(=C\c2cc3c(cc2Br)OCO3)N2CCC1CC2,i,i,i,63.4,i,i,
CCNc1nc(Cl)nc(NC(C)C)n1,i,i,i,i,i,i,
COCC(C)OC(=O)c1c(N)n(Cc2ccco2)c2nc3ccccc3nc12 (stereo not drawn),i,i,i,95.2,i,i,
CC1(C)C(=O)C=C[C@]2(C)[C@H]3CC[C@@]4(C)[C@H](c5ccoc5)OC(=O)[C@H]5O[C@]54[C@]3(C)[C@H](O)C[C@@H]12,i,i,i,100.2,i,i,Lmaj promast 1uM=87.7
CC(=O)OC1N=C(c2ccccc2)c2cc(Br)ccc2NC1=O (stereo not drawn),i,i,i,84.9,i,i,
